Our source for the Ki and Activity values is ChEMBL document CHEMBL1154546, “Synthesis of 5- and 6-substituted 2-(4-dimethylaminophenyl)-1,3-benzoxazoles and their in vitro and in vivo evaluation as imaging agents for amyloid plaque” (Bioorg Med Chem Lett, 2009).

pKi: −log10 of the molar value. The source made the active and inactive calls.

Assay [1] is described as follows: Displacement of [3H]BTA1 from amyloid beta (1 to 40) peptide by […]. (Displacement assays read how much labelled ligand stays bound in the presence of the test substance.)
A further assay relates to Papio anubis. The assay can be described thus: In vivo binding affinity to amyloid beta (1 to 40) peptide in ovariectomized baboon by SPECT imaging. The assay is classed as functional, organism-based. Conditions: tested as the 123I-labelled form. In short, it runs like this: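 Nonhuman primate fasted 18-24 h, immobilized with ketamine (10 mg/kg i.m.) plus glycopyrrolate (10 μg/kg i.m.) 2 h before study, intubated, kept on 2.5% isoflurane, vitals checked every 15 min. 123I tracer (3.2 mCi in 8 mL, ethanol/saline) injected. Continuous brain-dedicated SPECT at 159 keV for 1 h. Reconstruction used ramp plus Butterworth filter (cutoff 0.65 cm-1).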

What is called pKi is the Ki on a negative log10 scale, so that one unit is a factor of ten. A low value points to a large Ki. As to `Cc1ccc(C(=O)Nc2ccc3nc(-c4ccc(N(C)C)cc4)oc3c2)cc1`, the pKi in assay [1] was 7.07.

`CN(C)c1ccc(-c2nc3ccc(NC(=O)c4ccc5c(c4)OCO5)cc3o2)cc1` had a negative logarithm of the Ki (pKi) in assay [1] of 7.71.

Regarding `CN(C)c1ccc(-c2nc3cc(NC(=O)c4ccc5c(c4)OCO5)ccc3o2)cc1`, in assay [1], the pKi is 7.76. The pKi values of the last two compounds are within 0.2 log units of each other.

In assay [1], `COc1cc(C(=O)Nc2ccc3nc(-c4ccc(N(C)C)cc4)oc3c2)cc(OC)c1OC` had a negative-log Ki (pKi) of 6.20.

With `Cc1cccc(C(=O)Nc2ccc3oc(-c4ccc(N(C)C)cc4)nc3c2)c1`, in assay [1], the pKi was 7.87.

Turning to `Cc1ccc(C(=O)Nc2ccc3oc(-c4ccc(N(C)C)cc4)nc3c2)cc1`, the pKi in assay [1] was 7.88.

Regarding `Cc1ccccc1C(=O)Nc1ccc2nc(-c3ccc(N(C)C)cc3)oc2c1`, in assay [1], the pKi was 6.95.

`CN(C)c1ccc(-c2nc3ccc(NC(=O)c4ccccc4)cc3o2)cc1`: the negative-log Ki (pKi) in assay [1] was 7.59.

On to `CN(C)c1ccc(-c2nc3cc(NC(=O)c4ccccc4)ccc3o2)cc1`, for which the negative logarithm of the Ki (pKi) in assay [1] is 7.92.

`Cc1ccccc1C(=O)Nc1ccc2oc(-c3ccc(N(C)C)cc3)nc2c1` had a pKi in assay [1] of 7.72.

Compound `COc1cc(C(=O)Nc2ccc3oc(-c4ccc(N(C)C)cc4)nc3c2)cc(OC)c1OC` gave a pKi in assay [1] of 6.96.

For the compound `CN(C)c1ccc(-c2nc3ccc(NC(=O)c4ccc(I)cc4)cc3o2)cc1`, the pKi in assay [1] is 7.22.

`Cc1cccc(C(=O)Nc2ccc3nc(-c4ccc(N(C)C)cc4)oc3c2)c1`: the pKi in assay [1] was 7.50.

In the case of `CN(C)c1ccc(-c2nc3cc(NC(=O)c4ccc(I)cc4)ccc3o2)cc1`, the pKi in assay [1] is 8.03. Moreover, the outcome in the assay with Papio anubis was inactive.
